Experimental data published in ChEMBL document CHEMBL2424598, “Identification and optimization of pteridinone Toll-like receptor 7 (TLR7) agonists for the oral treatment of viral hepatitis” (J Med Chem, 2013).
Active and inactive are the calls of the source. The rule behind the calls is not given here.

Columns and labels:
[1] = Cmax in cynomolgus monkey at 0.1 mg/kg, po; type: ADME, organism-based, Macaca fascicularis; parameters: dose 0.1 mg/kg, route oral; settings: in vivo
Outline: (§1)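 Male cynomolgus monkeys, n = 3 per group, received a 30 min iv infusion or an oral dose. Compound was measured in serum (limit of quantitation 0.04 ng/mL), and Cmax is reported as the group mean.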

[2] = biological target: T1, Toll-like receptor 7 (Homo sapiens) (UniProt Q9NYK1); assay: Agonist activity at TLR7-mediated IFNalpha production in human PBMC assessed as minimum concentration of compound necessary to generate >3 fold of cytokine levels relative to control
T1 sequence (whole entry): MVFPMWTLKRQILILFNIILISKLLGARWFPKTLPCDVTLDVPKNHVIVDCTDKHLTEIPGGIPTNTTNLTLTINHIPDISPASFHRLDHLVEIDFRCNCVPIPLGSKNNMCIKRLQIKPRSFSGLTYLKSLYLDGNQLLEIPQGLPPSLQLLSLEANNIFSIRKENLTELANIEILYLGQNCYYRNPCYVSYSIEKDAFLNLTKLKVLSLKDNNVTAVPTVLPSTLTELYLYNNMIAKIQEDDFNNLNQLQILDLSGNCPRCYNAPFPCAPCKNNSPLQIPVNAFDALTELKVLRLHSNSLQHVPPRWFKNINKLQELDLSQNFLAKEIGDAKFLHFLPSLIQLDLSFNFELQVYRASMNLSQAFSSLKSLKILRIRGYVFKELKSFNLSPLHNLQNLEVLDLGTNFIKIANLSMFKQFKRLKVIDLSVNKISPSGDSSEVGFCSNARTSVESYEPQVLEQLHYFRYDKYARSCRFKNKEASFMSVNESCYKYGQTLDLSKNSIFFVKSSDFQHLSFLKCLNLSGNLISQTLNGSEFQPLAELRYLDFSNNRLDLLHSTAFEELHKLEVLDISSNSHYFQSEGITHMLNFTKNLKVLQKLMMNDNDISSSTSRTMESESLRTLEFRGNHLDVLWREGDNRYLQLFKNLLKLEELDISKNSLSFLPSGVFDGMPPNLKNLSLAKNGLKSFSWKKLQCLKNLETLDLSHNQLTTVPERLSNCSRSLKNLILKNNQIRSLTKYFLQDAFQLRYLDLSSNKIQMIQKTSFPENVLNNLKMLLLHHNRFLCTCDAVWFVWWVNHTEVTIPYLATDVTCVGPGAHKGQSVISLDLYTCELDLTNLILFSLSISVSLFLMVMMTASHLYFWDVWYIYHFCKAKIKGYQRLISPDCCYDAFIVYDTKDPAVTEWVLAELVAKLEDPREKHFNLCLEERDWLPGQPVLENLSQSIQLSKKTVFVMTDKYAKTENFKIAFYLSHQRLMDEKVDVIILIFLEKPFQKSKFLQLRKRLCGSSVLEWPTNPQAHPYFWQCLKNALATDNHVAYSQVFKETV
Outline: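 Cryopreserved PBMCs from leukapheresis of a single healthy human donor, chosen as a consistent, robust responder to TLR7 agonist stimulation. Cells were incubated with compound for 24 h over an eight-point concentration range. Secreted IFN-α was measured to build dose-response curves. MEC was taken as the lowest concentration giving cytokine levels ≥3-fold over untreated control cultures.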

[3] = test system: Cynomolgus monkey; assay: Agonist activity at […] in cynomolgus monkey assessed as increase of serum IFNalpha level at 0.1 mg/kg, po after 1 to 24 hrs by ELISA; type: functional, Macaca fascicularis
Outline: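 Healthy male cynomolgus monkeys, n = 3 per group, dosed either by 30 min iv infusion or orally. Serum was sampled predose and at 1, 2, 4, 8, 12 and 24 h postdose. IFN-α was measured by species-specific ELISA (limit of detection 130 pg/mL) and reported as mean peak serum level ± SD.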

[4] = test system: Cynomolgus monkey; assay: Agonist activity at […] in cynomolgus monkey assessed as increase of serum TNFalpha level at 0.3 to 1 mg/kg after 1 to 24 hrs by ELISA; settings: Macaca fascicularis
[5] = Half life in mouse liver microsomes; type: ADME, Microsome
[6] = biological target: T2, Toll-like receptor 8 (Homo sapiens, UniProt Q9NR97); assay: Agonist activity at human TLR8 expressed in HEK293 cells by reporter based assay; type: cell-based
T2 sequence (Q9NR97 whole entry): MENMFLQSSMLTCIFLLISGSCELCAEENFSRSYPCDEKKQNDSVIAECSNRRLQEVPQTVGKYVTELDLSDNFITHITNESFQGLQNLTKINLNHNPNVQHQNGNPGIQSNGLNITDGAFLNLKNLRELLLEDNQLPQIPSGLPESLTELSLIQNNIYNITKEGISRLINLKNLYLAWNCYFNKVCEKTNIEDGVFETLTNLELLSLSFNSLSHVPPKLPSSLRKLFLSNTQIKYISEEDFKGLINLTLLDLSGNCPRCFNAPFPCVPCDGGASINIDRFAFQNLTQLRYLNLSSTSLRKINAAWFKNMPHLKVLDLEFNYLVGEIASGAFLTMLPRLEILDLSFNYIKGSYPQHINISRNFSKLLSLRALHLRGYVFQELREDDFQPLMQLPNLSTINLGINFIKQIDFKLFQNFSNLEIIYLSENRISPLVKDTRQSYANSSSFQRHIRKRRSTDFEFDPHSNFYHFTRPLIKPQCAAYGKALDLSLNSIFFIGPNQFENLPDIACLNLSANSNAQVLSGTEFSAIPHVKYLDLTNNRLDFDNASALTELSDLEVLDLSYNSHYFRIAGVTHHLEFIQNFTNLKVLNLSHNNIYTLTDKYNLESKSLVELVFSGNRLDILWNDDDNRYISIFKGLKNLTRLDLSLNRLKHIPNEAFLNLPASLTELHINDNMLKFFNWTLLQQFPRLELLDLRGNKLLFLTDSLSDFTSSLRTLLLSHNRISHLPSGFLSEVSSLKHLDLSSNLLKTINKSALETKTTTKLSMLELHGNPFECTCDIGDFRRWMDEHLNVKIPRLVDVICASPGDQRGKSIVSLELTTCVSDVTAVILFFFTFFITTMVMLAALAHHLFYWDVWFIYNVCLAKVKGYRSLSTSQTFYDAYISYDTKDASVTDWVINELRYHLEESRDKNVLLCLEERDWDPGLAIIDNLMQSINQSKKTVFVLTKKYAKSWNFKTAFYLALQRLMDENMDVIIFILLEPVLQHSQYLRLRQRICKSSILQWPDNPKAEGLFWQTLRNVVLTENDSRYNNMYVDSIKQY
Outline: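 HEK293 reporter cell lines, each expressing a single human TLR, with compound titrated up to 100 μM. EC50 taken for TLR7 and TLR8 activation.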

[7] = Volume of distribution at steady state in cynomolgus monkey at 0.1 mg/kg, iv and 0.3 mg/kg, po; type: ADME, organism-based, Macaca fascicularis; settings: in vivo, read-out: Vdss
Outline: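 Healthy male cynomolgus monkeys, n = 3, received a 30 min iv infusion at 0.1 mg/kg or an oral dose at 0.3 mg/kg. The oral formulation was water at pH 3.1 (HCl). Plasma PK parameters (CL, Vss, F) are reported as mean ± SD.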

[8] = Cmax in cynomolgus monkey at 0.3 mg/kg, po; type: ADME, organism-based, Macaca fascicularis; parameters: dose 0.3 mg/kg, route oral; settings: in vivo; outline: as §1
[9] = Cmax in cynomolgus monkey at 2 mg/kg, po; type: ADME, organism-based, Macaca fascicularis; parameters: dose 2 mg/kg, route oral; settings: in vivo; outline: as §1

Q: Which Cmax [1] does the source give for `CCCCOc1nc(N)c2c(n1)N(Cc1cccc(CN3CCCC3)c1)CC(=O)N2` [VESATOLIMOD] here?
A: The Cmax was 1.6 ng/mL.

Q: What about the MEC [2] of the same compound?
A: Its MEC is 3 nM.

Q: And the Activity [3]?
A: The Activity was 140 pg/mL.

Q: What about the Activity [4] of the same compound?
A: The Activity was “inactive”.

Q: What about the half-life [5] of the same compound?
A: The half-life was 4.9 min.

Q: And the EC50 [6]?
A: The EC50 was 9 µM.

Q: And the Vd [7]?
A: The Vd was 4.1 L/kg.

Q: What about the Cmax [8] of the same compound?
A: The Cmax was 4.6 ng/mL.

Q: What about the Cmax [9] of the same compound?
A: Its Cmax is 66.4 ng/mL.
